Test results: ChEMBL document CHEMBL4219220, “Novel compounds that target lipoprotein lipase and mediate growth arrest in acute lymphoblastic leukemia” (Bioorg Med Chem Lett, 2018)
Calls of active or inactive are those of the source. The rule behind the calls is not given here.

Experiments:
[1] = test system: SUP-B15; test: Antiproliferative activity in human SUP-B15 cells assessed as inhibition of cell proliferation at 50 uM incubated for 72 hrs by CCK8 assay; type: functional, cell-based
How it was run: (§1)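 REH (Ph-negative, peripheral blood derived) and SupB15 (Ph-positive, bone marrow derived) B-ALL cells seeded at 50,000 cells/well in 96-well plates. Single test concentration of 50 μM (final) for 72 h, with untreated cells as controls. Proliferation read by CCK-8 (reagent 2 h at 37° C, absorbance 450 nm). Mean ± SEM, N = 3.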

[2] = test system: REH; test: Antiproliferative activity in human REH cells assessed as inhibition of cell proliferation at 50 uM incubated for 72 hrs by CCK8 assay; type: functional; how it was run: as §1
[3] = test system: REH; test: Induction of cell death in human REH cells co-cultured with bone marrow stromal cells assessed as increase in cell death of suspended floater cells at 20 to 40 uM; type: functional, cell-based
How it was run: (§2)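 REH leukemic cells in co-culture with bone marrow stromal cells. Two fractions were scored: suspended floaters (FL), and phase dim (PD) cells lying beneath the stromal layer. Read-outs were live cell population and cell death.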

[4] = test system: REH; test: Induction of cell death in human REH cells co-cultured with bone marrow stromal cells assessed as reduction in live cell population of suspended floater cells at 20 to 40 uM; type: functional, cell-based; how it was run: as §2
[5] = test system: REH; test: Induction of cell death in human REH cells co-cultured with bone marrow stromal cells assessed as increase in cell death of phase dim cells buried underneath bone marrow stromal layer at 20 to 40 uM; type: functional, cell-based; how it was run: as §2
[6] = test system: REH; test: Induction of cell death in human REH cells co-cultured with bone marrow stromal cells assessed as reduction in live cell population of phase dim cells buried underneath bone marrow stromal layer at 20 to 40 uM; type: functional, cell-based; how it was run: as §2
[7] = test system: REH; test: Antiproliferative activity in human REH cells assessed as inhibition of cell proliferation incubated for 72 hrs by CCK8 assay; type: functional, cell-based
How it was run: (§3)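 Dose-response in REH and SupB15 cells. Proliferation read by CCK-8 after 72 h of compound exposure (reagent 2 h at 37° C, absorbance 450 nm). IC50 taken from the dose-response curve.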

[8] = molecular target: Albumin (Homo sapiens, UniProt P02768); test: Binding affinity to serum albumin (unknown origin) at 1 to 100 uM; type: ADME; settings: read-out: PB
[9] = test system: SUP-B15; test: Antiproliferative activity in human SUP-B15 cells assessed as inhibition of cell proliferation incubated for 72 hrs by CCK8 assay; type: functional, cell-based; settings: SUP-B15, 72 h; how it was run: as §3

Chain of Albumin (P02768 whole entry): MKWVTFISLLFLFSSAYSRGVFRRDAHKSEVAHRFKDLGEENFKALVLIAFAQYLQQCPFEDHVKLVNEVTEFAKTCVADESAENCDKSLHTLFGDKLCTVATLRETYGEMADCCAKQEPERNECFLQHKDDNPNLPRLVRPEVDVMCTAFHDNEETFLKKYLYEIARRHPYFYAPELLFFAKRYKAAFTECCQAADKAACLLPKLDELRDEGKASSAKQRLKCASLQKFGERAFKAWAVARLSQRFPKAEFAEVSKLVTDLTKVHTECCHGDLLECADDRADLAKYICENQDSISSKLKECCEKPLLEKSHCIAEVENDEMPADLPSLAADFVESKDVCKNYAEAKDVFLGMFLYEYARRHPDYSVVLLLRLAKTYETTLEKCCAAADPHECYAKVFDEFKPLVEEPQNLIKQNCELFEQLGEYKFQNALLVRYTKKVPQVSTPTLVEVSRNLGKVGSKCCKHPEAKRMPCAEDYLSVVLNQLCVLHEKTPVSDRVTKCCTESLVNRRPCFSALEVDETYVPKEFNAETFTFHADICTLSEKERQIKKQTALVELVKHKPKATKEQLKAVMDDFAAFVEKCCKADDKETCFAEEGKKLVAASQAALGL

| Compound | inhibition [1] | inhibition [2] | other results |
| --- | --- | --- | --- |
| Cc1cc(CNC(=O)C2C(c3ccc(F)cc3)C2(C)C)ccn1 (configuration not stated) | inactive | Active |  |
| Cc1nc[nH]c1CCCCNC(=O)C1C(c2ccc(F)cc2)C1(C)C (configuration not stated) | inactive | Active |  |
| CC1(C)C(C(=O)N2CCC3(CCCO3)CC2)C1c1ccc(F)cc1 (configuration not stated) | inactive | Active |  |
| CC1(C)C(C(=O)NCCCN2CCOCC2)C1c1ccc(F)cc1 (configuration not stated) | inactive | Active |  |
| CC1(C)C(C(=O)NCCCc2cnc(N)s2)C1c1ccc(F)cc1 (configuration not stated) | inactive | Active |  |
| CC1(C)C(C(=O)N2CCN(c3cnccn3)CC2)C1c1ccc(F)cc1 (configuration not stated) | inactive | Active |  |
| CC1(C)C(C(=O)N2CC(c3cccnc3)C2)C1c1ccc(F)cc1 (configuration not stated) | inactive | Active |  |
| Cc1cccnc1CN1CCN(C(=O)C2C(c3ccc(F)cc3)C2(C)C)CC1 (configuration not stated) | inactive | Active |  |
| CSc1ncc(CNC(=O)C2C(c3ccc(F)cc3)C2(C)C)n1C (configuration not stated) | inactive | Active |  |
| CSCc1nc(CNC(=O)C2C(c3ccc(F)cc3)C2(C)C)no1 (configuration not stated) | inactive | Active |  |
| CN1CC2(CCC1=O)CCN(C(=O)C1C(c3ccc(F)cc3)C1(C)C)CC2 (configuration not stated) | inactive | Active |  |
| CC1(C)C(C(=O)NCCNc2cccnc2)C1c1ccc(F)cc1 (configuration not stated) | inactive | Active |  |
| CC1(C)C(C(=O)NCC2CCC(C(=O)O)CC2)C1c1ccc(F)cc1 (configuration not stated) | inactive | Active |  |
| Cc1nccn1-c1ccccc1CNC(=O)C1C(c2ccc(F)cc2)C1(C)C (configuration not stated) | inactive | Active |  |
| Cc1cnc(CNC(=O)C2C(c3ccc(F)cc3)C2(C)C)cn1 (configuration not stated) | inactive | Active |  |
| CCc1c(C)nn(CCNC(=O)C2C(c3ccc(F)cc3)C2(C)C)c1C (configuration not stated) | Active |  | Activity [3]: Active; Activity [4]: Active; Activity [5]: Active; Activity [6]: Active; IC50 [7]: 16.5 µM; fraction unbound at up to 100 µM [8]: > 0.95; inhibition at 50 µM [2]: > 50%; IC50 [9]: 44.7 µM |
| Cc1cccc(=O)n1CCCNC(=O)C1C(c2ccc(F)cc2)C1(C)C (configuration not stated) | inactive | Active |  |
| CC1C=NN=C1C(C)NC(=O)C1C(c2ccc(F)cc2)C1(C)C (configuration not stated) | inactive | Active |  |
| CC1(C)C(C(=O)NCc2noc(-c3ccco3)n2)C1c1ccc(F)cc1 (configuration not stated) | inactive | Active |  |
| COCc1cc(CNC(=O)C2C(c3ccc(F)cc3)C2(C)C)n[nH]1 (configuration not stated) | inactive | Active |  |
